Data set [1] deals with U2OS. The data set can be described thus: Upregulation of nuclear 8-oxo-dG level in human U2OS cells at 100 to 300 nM incubated for 72 hrs by high content analysis. Format: functional, cell-based. The following applies: dose 100-300 nM. The essentials:
(§1)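 U2OS cells were immunostained for 8-oxo-dG and DNA, then imaged by high content analysis. Average nuclear 8-oxo-dG intensity and average nuclear count were measured together.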

Data set [2] concerns U2OS. The data set can be described thus: Upregulation of nuclear 8-oxo-dG level in human U2OS cells at 1 to 2 uM incubated for 72 hrs by high content analysis. The format is functional, cell-based. The following applies: dose 1-2 µM. The essentials: as §1
Data set [3] can be described thus: Metabolic stability in Han Wistar rat hepatocytes using well-stirred liver model assessed as maximum bioavailability at 1 uM measured for 2 to 90 mins by LC-MS/MS analysis. Format: ADME, Hepatocyte. The following applies: time 2-90 min, route po, read-out: Fmax.
For data set [4], the system named is HeLa. The data set can be described thus: Upregulation of OGG1 mRNA level in human HeLa cells at 1 uM incubated for 6 days by qPCR analysis. Format: functional, cell-based. The following applies: time 6.0 day. On the technique in general: In qPCR the cycle at which signal appears reflects the starting amount.
For data set [5], the system named is NCI-H460. The data set can be described thus: Antitumor activity against human NCI-H460 cells xenografted in NMRI nude mouse assessed as reduction in tumor volume at 100 mg/kg, po measured for 10 days. The following applies: time 10.0 day. (Xenograft models place foreign cells or tissue in a host animal.)
Data set [6] deals with HeLa. Put plainly: Upregulation of MUTYH mRNA level in human HeLa cells at 1 uM incubated for 6 days by qPCR analysis. Particulars: time 6.0 day. Format: functional, cell-based.
Data set [7] in a line: Toxicity in NMRI nude mouse assessed as body weight loss upto 250 mg/kg, po qd for 7 days. Format: organism-based. The following applies: in vivo, 168 h, time 7 day. The essentials:
(§2)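 Female NMRI nude mice received oral doses in PEG/water (80:20), escalated step-wise from 25 to 250 mg/kg over 7 days. Body weight, overt toxicity and mortality were monitored, and observation was extended a further 7 days to catch latent toxicity.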

Data set [8] can be described thus: Aqueous solubility of compound in pH 6.5. Format: physicochemical. The following applies: buffer.
The test system of data set [9] is CT26. Put plainly: Additive antitumor activity against mouse CT26 cells xenografted in NMRI nude mouse assessed as reduction in tumor growth at 100 mg/kg, po along with radiation treatment measured for 12 days. The format is functional, organism-based. Particulars: time 12.0 day.
For data set [10], the system named is HeLa. Put plainly: Upregulation of OGG1 protein level in human HeLa cells at 1 uM by Western blot analysis. Format: functional, cell-based. The procedure, abridged:
(§3)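 HeLa cells were treated and probed by Western blot for MTH2, OGG1, MUTYH and MTH1. HSP90 served as loading control.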
A general note: In western blotting, separated proteins are transferred to a membrane and probed.

For data set [11], the system named is CT26. Put plainly: Antitumor activity against mouse CT26 cells xenografted in NMRI nude mouse assessed as reduction in tumor weight at 100 mg/kg, po measured for 12 days. Particulars: time 12.0 day. Format: functional, organism-based.
Data set [12] has as its system CT26. The data set can be described thus: Antitumor activity against mouse CT26 cells xenografted in NMRI nude mouse assessed as reduction in tumor volume at 100 mg/kg, po measured for 12 days. Format: functional, organism-based. The following applies: time 12.0 day.
For data set [13], the system named is MCF7. The data set can be described thus: Inhibition of colony formation of human MCF7 cells at 0.1 to 10 uM measured after 15 days by soft agar assay. Particulars: dose 0.1-10 µM, time 15.0 day. Format: functional, cell-based.
The nature of data set [14]: Cytotoxicity against HMEC cells assessed as cell growth inhibition incubated for 144 hrs by alamarblue staining based assay. Format: toxicity. Particulars: human.
Data set [15] deals with NCI-H460. Put plainly: Antitumor activity against human NCI-H460 cells xenografted in NMRI nude mouse assessed as reduction in tumor weight at 100 mg/kg, po measured for 10 days. The following applies: time 10.0 day.
A short description of data set [16]: Metabolic stability in Han Wistar rat hepatocytes using well-stirred liver model assessed as clearance at 1 uM measured for 2 to 90 mins by LC-MS/MS analysis. Format: ADME, cell-based, Hepatocyte. The following applies: time 2-90 min.
Data set [17] deals with U2OS. The data set can be described thus: Effect on nuclear 8-oxo-dG level in human U2OS cells at 10 to 30 uM incubated for 72 hrs in presence of LCS1 by high content analysis. Format: functional, cell-based. The following applies: dose 10-30 µM.
Data set [18] in a line: Toxicity in NMRI nude mouse assessed as drug tolerability at 25 to 250 mg/kg, po qd for 7 days. Format: organism-based. The following applies: in vivo, 168 h, dose 25-250 mg/kg, time 7 day. The procedure, abridged: as §2
Data set [19] has as its system HeLa. Put plainly: Upregulation of MUTYH protein level in human HeLa cells at 1 uM by Western blot analysis. The format is functional, cell-based. The essentials: as §3
Data set [20] deals with U2OS. The data set can be described thus: Effect on nuclear 8-oxo-dG level in human U2OS cells at 10 to 30 uM incubated for 72 hrs by high content analysis. The format is functional, cell-based. The following applies: dose 10-30 µM. The essentials: as §1
Data set [21] is described as follows: Distribution coefficient, logD of compound at pH 7.5 by HPLC analysis. Format: physicochemical. The following applies: octanol/water.
Data set [22] can be described thus: Metabolic stability in human liver microsomes assessed as clearance at 1 uM measured for 2 to 60 mins by LC-MS/MS analysis. Format: ADME, Microsome. Particulars: time 2-60 min.
A short description of data set [23]: Protein binding in mouse plasma assessed as free fraction. Format: ADME, cell-free.
The nature of data set [24]: Apparent permeability across apical to basolateral side in human Caco-2 cells at 2 uM incubated for 2 hrs by LC/MS/MS analysis. The format is ADME, cell-based.
In data set [25] the test system is NCI-H358. The data set can be described thus: Induction of DNA double strand breaks in human NCI-H358 cells assessed as increase in gamma-H2AX expression at 12.4 uM incubated for 72 hrs by high content analysis. The format is functional, cell-based. The essentials:
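NCI-H358 cells were immunostained for γH2AX and DNA and analysed by high content imaging. The highest concentration tested was 12.4 µM, and EC50 was taken for DSB induction.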

Data set [26] can be described thus: Metabolic stability in human liver microsomes assessed as maximum bioavailability at 1 uM measured for 2 to 60 mins by LC-MS/MS analysis. Format: ADME, Microsome. The following applies: time 2-60 min, read-out: Fmax.
The test system of data set [27] is U2OS. Put plainly: Cytotoxicity against human U2OS cells assessed as reduction in cell viability by measuring nuclei count at 30 uM incubated for 72 hrs by high content analysis. The format is functional, cell-based. The procedure, abridged: as §1
Data set [28] relates to NCI-H358. The data set can be described thus: Induction of DNA double strand breaks in human NCI-H358 cells assessed as increase in gamma-H2AX expression at 0.005 to 12 micromol/L incubated for 72 hrs by high content analysis. The following applies: NCI-H358, 72 h.
The test system of the next data set is MDA-MB-231. Put plainly: cells. Particulars: Homo sapiens, MDA-MB-231, 144 h.
The test system of another data set is SW480. The data set can be described thus: cells. The following applies: Homo sapiens, SW480, 144 h.
Data set [29] deals with NCI-H460. Put plainly: cells. Particulars: Homo sapiens, NCI-H460, 144 h.
The subject of the next data set is A549. The data set can be described thus: cells. Particulars: Homo sapiens, A549, 144 h.
Data set [30] has as its system NCI-H358. The data set can be described thus: cells. Particulars: Homo sapiens, NCI-H358, 144 h.
In data set [31] the test system is MCF7. The data set can be described thus: cells. Particulars: Homo sapiens, MCF7, 144 h.
For data set [32], the system named is U2OS. Put plainly: cells. The following applies: Homo sapiens, 144 h.
The subject of data set [33] is HeLa. Put plainly: cells. Particulars: Homo sapiens, 144 h.
In data set [34] the test system is U2OS. Put plainly: Upregulation of nuclear 8-oxo-dG level in human U2OS cells at 2 to 10 uM incubated for 72 hrs by high content analysis. Format: functional, cell-based. Particulars: dose 2-10 µM. The essentials: as §1

For orientation: solubility means the concentration that dissolves in the medium under given conditions. The GI50 is the concentration that inhibits growth by half. As usually defined, the logD is lipophilicity at a set pH, counting ionised and neutral species. As a reminder, the fraction unbound is the share of the substance not bound to proteins or other matrix. As usually defined, the Papp A→B is the apparent permeability from the apical to the basolateral side of a cell layer. One may read the EC50 as the concentration needed to bring the measured effect to its halfway point.

The structures appear in SMILES notation. Values after ≈ are worked out from the molar mass of the structure shown. Active and inactive are the calls of the source. The calls are words filed in the database; no cut-off is given here.

As to `CC[C@@H]1C(=O)N(C)c2cnc(Nc3ccc(C(=O)N[C@H]4CC[C@H](N5CCN(CC6CC6)CC5)CC4)cc3OC)nc2N1C(C)C`, the outcome with U2OS [1] was Active.

On to `CC(C)(C)c1cnc(CSc2cnc(NC(=O)C3CCNCC3)s2)o1`, for which, in the data set with U2OS [2], the result was Active.

As for `CCNC(=O)c1cc2c(N3CCOC[C@@H]3C)ccnc2[nH]1`, the values for the Fh at 1 µM in data set [3] and in data set [26] were 87% and 78%, respectively. In addition, the outcome with HeLa [4], in the data set with NCI-H460 [5], with HeLa [6], with CT26 [9], with HeLa [10] and in the data set on CT26 [11] was inactive. Further, the outcome in the data set on CT26 [12], in the data set with NCI-H460 [15], with U2OS [17], in the data set with HeLa [19], in the data set with U2OS [20] and with NCI-H358 [25] was inactive. Besides, the Activity in data set [7] is less than 10%; in [18], “Non-Toxic”. Besides, in data set [8], the solubility came out at 288 µg/mL (≈ 999 µM). In addition, the inhibition entry with MCF7 [13] was “inactive”. Moreover, the GI50 at 144 h in data set [14] is greater than 30 µM. Besides, the CLhep predicted at 1 µM in data set [16] is 9 mL/min/kg. Further, the logD in data set [21] turned out to be 1.6. Moreover, the CLH in data set [22] is 4.83 mL/min/kg. Besides, the fraction unbound in data set [23] was 0.48. For the same molecule, in [24], the Papp A→B at 2 h, 2 µM stood at 14.8 ×10⁻⁶ cm/s.

`Nc1nc(NC2CC2)cc(-c2cccc(Cl)c2Cl)n1`: the figures for the Fh at 1 µM in [3] and in data set [26] were 54% and 51%, respectively. In addition, the outcome in the data set on HeLa [4], in the data set on HeLa [6], in the data set with HeLa [10] and in the data set with HeLa [19] was inactive. The outcome with U2OS [27] was Active. The EC50 with NCI-H358 [28] was determined as 3.11 µM. In [8], this molecule came in with a solubility of 38 µg/mL (≈ 129 µM). In addition, the GI50 at 144 h in data set [14] is 3.2 µM. The GI50 was determined as 6.3 µM with MDA-MB-231; 5.3 µM in the data set on SW480; 7.1 µM in the data set with NCI-H460 [29]; 4 µM in the data set on A549; 4.9 µM in the data set on NCI-H358 [30]; 3.5 µM in the data set on MCF7 [31]. In addition, the GI50 in the data set on U2OS [32] was 2.6 µM; with HeLa [33], 4.2 µM. In addition, the CLhep predicted at 1 µM in data set [16] is 32 mL/min/kg. The logD in [21] stood at 2.5. Besides, the CLH in data set [22] turned out to be 10.7 mL/min/kg. Also, in data set [23], the fraction unbound stood at 0.04. Further, in data set [24], the Papp A→B at 2 h, 2 µM was 30.7 ×10⁻⁶ cm/s.

For the molecule `Cc1cccc(-n2ncc(Cl)c(Cl)c2=O)c1`, in the data set on U2OS [27], the result was Active.

For `Cc1cc(Nc2cc(N3CCN(C)CC3)nc(Sc3ccc(NC(=O)C4CC4)cc3)n2)n[nH]1`, in the data set with U2OS [34], the outcome was Active.

Values taken from ChEMBL document CHEMBL5653629, “Novel Class of Potent and Cellularly Active Inhibitors Devalidates MTH1 as Broad-Spectrum Cancer Target” (ACS Chem Biol, 2017).
